HKDC1 activator: HKDC1 hexokinase activators, primary screen, biochemical, fluorescence, uHTS; recombinant HKDC1, G6PDH/diaphorase resazurin fluorescence; stronger effect = lower value; activity change, negative = activation, % at 20 µM; Q2TB90; AID 493187, 2011; 0.056% of 340,000 active;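 active = activation of 40% or more at 20 µM, a change of -40% or lower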
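Dosing: single compound dose of 20 µM, 1% DMSO final / Test system: in-house human HKDC1 enzyme, G6PDH and diaphorase coupling enzymes / Quantity: 5 µg/mL HKDC1 final / Incubation: enzyme reaction 90 min, room temperature, in dark / Buffer or medium: pH 8.0 Tris with MgCl2 / Detection: coupled resazurin-to-resorufin fluorescence, Ex 525/Em 613 nm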
Active calls of the source: *. A selection follows.

SMILES | HKDC1 activator
COC(=O)C1CN(C#N)N(c2ccc(Cl)cc2)C12c1ccccc1-c1ccccc12 (configuration not stated) | 87.2
Nc1c(Br)cc2c3c(cccc13)-c1ccccc1-2 | 70.5
Cc1cc(/C=C2\C(=O)NC(=O)N(c3ccc(Cl)cc3)C2=O)c(C)n1-c1sc2c(c1C#N)CCCC2 | 68.9
N#CC1=C(N)Oc2c(c(=O)sc3ccccc23)C1c1ccncc1 (configuration not stated) | -57.7*
O=c1c2ccccc2[se]n1-c1ccccc1 | -115.9*
O=C1NC(=S)NC(=O)C1=Cc1ccc2c(c1)CCN2CCCCl | 59.0
CC[C@H](C)/C=C(C)/C=C/C1=CC2=C(Cl)C(=O)[C@@](C)(OC(C)=O)C(=O)C2=CO1 | 62.8
Nc1cnn(-c2ccccc2)c(=O)c1Cl | 44.7
COc1cc2c(cc1OC)-c1c(OC)c(OC)c(OC)c3ccnc(c13)C2=O | 49.5
O=C(O)CC1OCC=C2CN3CCC45C6=CC(=O)C(=O)C([N+](=O)[O-])=C6NC4C1C2CC35 (configuration not stated) | 42.5

Source: PubChem (Sanford-Burnham Center for Chemical Genomics)
